How the values were obtained:
Cholinesterase [1] = target: T1, Cholinesterase (Homo sapiens, UniProt P06276); assay: Inhibition of BChE (unknown origin) using butyrylthiocholine chloride as substrate at 0.5 mM preincubated for 30 mins before substrate addition measured after 30 mins by Ellman method relative to control
Cholinesterase [2] = target: T1, Cholinesterase; assay: Inhibition of BChE (unknown origin) using butyrylthiocholine chloride as substrate […] measured after 30 mins by Ellman method
Acetylcholinesterase [3] = target: T2, Acetylcholinesterase (Homo sapiens, UniProt P22303); assay: Inhibition of AChE (unknown origin) using acetylthiocholine iodide as substrate at 0.5 mM preincubated for 30 mins before substrate addition measured after 30 mins by Ellman method relative to control
T2 sequence (P22303 whole entry): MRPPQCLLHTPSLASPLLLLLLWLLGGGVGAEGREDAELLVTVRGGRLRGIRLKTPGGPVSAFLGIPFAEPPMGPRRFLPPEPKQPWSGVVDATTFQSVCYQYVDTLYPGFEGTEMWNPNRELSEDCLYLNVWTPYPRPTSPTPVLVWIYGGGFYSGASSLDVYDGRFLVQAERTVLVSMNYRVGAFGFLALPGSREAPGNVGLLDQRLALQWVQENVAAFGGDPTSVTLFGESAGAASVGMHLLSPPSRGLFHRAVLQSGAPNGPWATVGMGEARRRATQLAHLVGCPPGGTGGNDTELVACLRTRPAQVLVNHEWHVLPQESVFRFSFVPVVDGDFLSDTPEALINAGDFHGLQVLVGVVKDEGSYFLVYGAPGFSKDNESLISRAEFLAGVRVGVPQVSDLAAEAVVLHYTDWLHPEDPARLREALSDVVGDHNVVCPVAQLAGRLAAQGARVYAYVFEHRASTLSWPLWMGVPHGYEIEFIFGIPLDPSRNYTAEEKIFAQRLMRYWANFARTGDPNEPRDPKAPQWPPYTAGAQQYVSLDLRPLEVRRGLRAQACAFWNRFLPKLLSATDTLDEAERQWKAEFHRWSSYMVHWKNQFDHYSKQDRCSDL

Acetylcholinesterase [4] = target: T2, Acetylcholinesterase; assay: Inhibition of AChE (unknown origin) using acetylthiocholine iodide as substrate […] measured after 30 mins by Ellman method
[5] = target: Cholinesterases; ACHE & BCHE (Homo sapiens) (UniProt P06276+P22303); assay: Selectivity ratio of IC50 for AChE (unknown origin) to IC50 for BChE (unknown origin)
Sequence of Cholinesterases; ACHE & BCHE (Homo sapiens) (P06276 whole entry, looked up): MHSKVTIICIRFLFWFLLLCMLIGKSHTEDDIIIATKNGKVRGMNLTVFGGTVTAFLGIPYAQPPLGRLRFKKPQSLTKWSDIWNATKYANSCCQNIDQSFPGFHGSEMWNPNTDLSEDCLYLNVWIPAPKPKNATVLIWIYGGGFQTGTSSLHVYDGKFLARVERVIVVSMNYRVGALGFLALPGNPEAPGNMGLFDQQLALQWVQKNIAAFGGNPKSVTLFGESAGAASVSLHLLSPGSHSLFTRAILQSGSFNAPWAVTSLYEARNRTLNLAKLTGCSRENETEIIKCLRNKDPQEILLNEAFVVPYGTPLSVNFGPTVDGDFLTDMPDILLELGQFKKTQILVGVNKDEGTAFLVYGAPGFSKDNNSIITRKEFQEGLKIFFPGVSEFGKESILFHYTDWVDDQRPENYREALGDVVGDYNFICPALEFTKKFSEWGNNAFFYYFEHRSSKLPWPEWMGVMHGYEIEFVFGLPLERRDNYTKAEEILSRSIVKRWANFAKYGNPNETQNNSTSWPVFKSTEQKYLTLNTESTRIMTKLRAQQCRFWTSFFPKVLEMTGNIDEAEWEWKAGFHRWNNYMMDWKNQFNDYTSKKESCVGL
Sequence of Cholinesterases; ACHE & BCHE (Homo sapiens) (P22303 whole entry, looked up): as the sequence (P22303 whole entry) above
Procedure, shortened: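 Ratio of IC50 for AChE to IC50 for BChE, both measured by Ellman assay. Each IC50 is the mean of three independent experiments.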

Acetylcholinesterase [6] = target: T2, Acetylcholinesterase; assay: Inhibition of AChE (unknown origin) using acetylthiocholine iodide as substrate at 0.25 mM preincubated for 30 mins before substrate addition measured after 30 mins by Ellman method relative to control
Cholinesterase [7] = target: T1, Cholinesterase; assay: Inhibition of BChE (unknown origin) using butyrylthiocholine chloride as substrate at 0.25 mM preincubated for 30 mins before substrate addition measured after 30 mins by Ellman method relative to control

T1 sequence (P06276 whole entry): as the sequence (P06276 whole entry, looked up) above

Row | Structure (SMILES) | inhibition (Cholinesterase [1]) [%] | IC50 (Cholinesterase [2]) [µM] | inhibition (Acetylcholinesterase [3]) [%] | IC50 (Acetylcholinesterase [4]) [µM] | Ratio IC50 [5] | inhibition (Acetylcholinesterase [6]) [%] | inhibition (Cholinesterase [7]) [%]
1 | CN(C)CCC[C@@]1(c2ccc(F)cc2)OCc2cc(-c3nnc(-c4ccccc4O)[nH]3)ccc21 | 80.7 | 102 | 16.3 | – | – | – | –
2 | CN(C)CCC[C@@]1(c2ccc(F)cc2)OCc2cc(-c3nnc(-c4cccc(I)c4)[nH]3)ccc21 | 75.5 | 188 | 25.1 | > 500 | > 2.67 | – | –
3 | CN(C)CCC[C@@]1(c2ccc(F)cc2)OCc2cc(-c3nnc(-c4ccccc4Br)[nH]3)ccc21 | 75 | 141 | 19.4 | – | – | – | –
4 | COc1ccc(-c2nnc(-c3ccc4c(c3)CO[C@@]4(CCCN(C)C)c3ccc(F)cc3)[nH]2)cc1 | 81.2 | 168 | 10.3 | – | – | – | –
5 | CN(C)CCC[C@@]1(c2ccc(F)cc2)OCc2cc(-c3nnc(-c4cccc(Cl)c4)[nH]3)ccc21 | 79.9 | 26.5 | 57.4 | 413 | 15.7 | – | –
6 | COc1cccc(-c2nnc(-c3ccc4c(c3)CO[C@@]4(CCCN(C)C)c3ccc(F)cc3)[nH]2)c1 | 91 | 103 | 89.7 | 124 | 1.2 | – | –
7 | CN(C)CCC[C@@]1(c2ccc(F)cc2)OCc2cc(-c3nnc(-c4cccc([N+](=O)[O-])c4)[nH]3)ccc21 | 79.2 | 105 | 81.7 | 138 | 1.32 | – | –
8 | CN(C)CCC[C@@]1(c2ccc(F)cc2)OCc2cc(-c3nnc(-c4ccccc4)[nH]3)ccc21 | 81.8 | 129 | 30.4 | > 500 | > 3.88 | – | –
9 | CN(C)CCC[C@@]1(c2ccc(F)cc2)OCc2cc(-c3nnc(-c4ccc(N)cc4)[nH]3)ccc21 | 72.1 | 119 | 15.3 | – | – | – | –
10 | CN(C)CCC[C@@]1(c2ccc(F)cc2)OCc2cc(-c3nnc(-c4ccc(I)cc4)[nH]3)ccc21 | 85.6 | 161 | 30.5 | > 500 | > 3.11 | – | –
11 | CN(C)CCC[C@@]1(c2ccc(F)cc2)OCc2cc(-c3nnc(-c4ccccc4N)[nH]3)ccc21 | 71.7 | 111 | 70.2 | 360 | 3.25 | – | –
12 | CN(C)CCC[C@@]1(c2ccc(F)cc2)OCc2cc(-c3nnc(-c4ccc(Cl)cc4)[nH]3)ccc21 | 73.7 | 151 | 91.6 | 6.71 | 0.044 | – | –
13 | CN(C)CCC[C@@]1(c2ccc(F)cc2)OCc2cc(-c3nnc(-c4ccc([N+](=O)[O-])cc4)[nH]3)ccc21 | 69.7 | 106 | 16.2 | – | – | – | –
14 | CN(C)CCC[C@@]1(c2ccc(F)cc2)OCc2cc(-c3nnc(-c4ccccc4F)[nH]3)ccc21 | – | 4.52 | – | 188 | 41.5 | 62.1 | 93.6
15 | Cc1ccccc1-c1nnc(-c2ccc3c(c2)CO[C@@]3(CCCN(C)C)c2ccc(F)cc2)[nH]1 | 85 | 99.7 | 88.6 | 9.52 | 0.095 | – | –
16 | COc1ccccc1-c1nnc(-c2ccc3c(c2)CO[C@@]3(CCCN(C)C)c2ccc(F)cc2)[nH]1 | -2.13 | – | 80.4 | 161 | – | – | –
17 | CN(C)CCC[C@@]1(c2ccc(F)cc2)OCc2cc(-c3nnc(-c4cccc(F)c4)[nH]3)ccc21 | 82.9 | 44.8 | 32.2 | < 500 | < 11.2 | – | –
18 | CN(C)CCC[C@@]1(c2ccc(F)cc2)OCc2cc(-c3nnc(-c4ccccc4Cl)[nH]3)ccc21 | 79.6 | 81.4 | 19.5 | – | – | – | –
19 | CN(C)CCC[C@@]1(c2ccc(F)cc2)OCc2cc(-c3nnc(-c4ccccc4I)[nH]3)ccc21 | 84.5 | 25.9 | 72.3 | 310 | 12 | – | –
20 | CN(C)CCC[C@@]1(c2ccc(F)cc2)OCc2cc(-c3nnc(-c4cccc(O)c4)[nH]3)ccc21 | – | 119 | – | < 500 | < 4.22 | 39.3 | 61.7
21 | CN(C)CCC[C@@]1(c2ccc(F)cc2)OCc2cc(-c3nnc(-c4ccc(F)cc4)[nH]3)ccc21 | 92.5 | 5.31 | 71.5 | 261 | 49.1 | – | –
22 | CN(C)CCC[C@@]1(c2ccc(F)cc2)OCc2cc(-c3nnc(-c4ccc(O)cc4)[nH]3)ccc21 | 78.7 | 140 | 59.2 | 388 | 2.76 | – | –
23 | Cc1ccc(-c2nnc(-c3ccc4c(c3)CO[C@@]4(CCCN(C)C)c3ccc(F)cc3)[nH]2)cc1 | 91 | 152 | 16 | – | – | – | –
24 | CN(C)CCC[C@@]1(c2ccc(F)cc2)OCc2cc(-c3nnc(-c4ccc(Br)cc4)[nH]3)ccc21 | 50.6 | 492 | 15.6 | – | – | – | –
25 | COc1cc(-c2nnc(-c3ccc4c(c3)CO[C@@]4(CCCN(C)C)c3ccc(F)cc3)[nH]2)ccc1O | 88.6 | 24.1 | 34.8 | < 500 | < 20.8 | – | –
26 | CN(C)CCC[C@@]1(c2ccc(F)cc2)OCc2cc(-c3nnc(-c4ccccc4[N+](=O)[O-])[nH]3)ccc21 | 62.9 | 297 | 5.09 | – | – | – | –
27 | CN(C)CCC[C@@]1(c2ccc(F)cc2)OCc2cc(-c3nnc(-c4cccc(N)c4)[nH]3)ccc21 | 73.5 | 188 | 29.9 | > 500 | > 2.67 | – | –
28 | Cc1cccc(-c2nnc(-c3ccc4c(c3)CO[C@@]4(CCCN(C)C)c3ccc(F)cc3)[nH]2)c1 | 71.5 | 89.2 | 88.1 | 133 | 1.49 | – | –
29 | CN(C)CCC[C@@]1(c2ccc(F)cc2)OCc2cc(-c3nnc(-c4cccc(Br)c4)[nH]3)ccc21 | 85.5 | 78 | 37.9 | < 500 | < 6.41 | – | –

From ChEMBL document CHEMBL3603773, “Synthesis of novel triazoles and a tetrazole of escitalopram as cholinesterase inhibitors” (Bioorg Med Chem, 2015)
